Measured values reported in ChEMBL document CHEMBL5036319, “Discovery of Novel Benzothiazepinones as Irreversible Covalent Glycogen Synthase Kinase 3β Inhibitors for the Treatment of Acute Promyelocytic Leukemia” (J Med Chem, 2021).
The source made the active and inactive calls. No cut-off for these calls is given here.

Columns and labels:
[1] = Induction in caspase-mediated apoptosis in human NB-4 cells assessed as viable cells at 12.5 uM incubated for 24 hrs in presence of Z-VAD-FMK by Annexin V-FITC/propidium iodide staining based flow cytometry analysis (reference value: 96.8%); assay type: functional; settings: read-out: Activity
[2] = Induction in caspase-mediated apoptosis in human NB-4 cells assessed as necrotic cells at 25 uM incubated for 24 hrs by Annexin V-FITC/Propidium iodide staining based flow cytometry analysis (reference value: 0.352%); assay type: functional
[3] = Induction in caspase-mediated apoptosis in human NB-4 cells assessed as early apoptotic cells at 25 uM incubated for 24 hrs by Annexin V-FITC/propidium iodide staining based flow cytometry analysis (reference value: 2.02%); assay type: functional
[4] = Cytotoxicity against human L02 cells assessed as cell viability at 0 to 50 uM incubated for 24 hrs by CCK-8 assay relative to control; assay type: cell-based; settings: dose 0-50 µM, read-out: Activity
In short: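 HUVEC and LO2 normal cells were cultured in RPMI-1640 or DMEM with 10% FBS at 37 °C, 5% CO2, and seeded at 3 × 10^4 cells/well. They were exposed for 24 h to graded concentrations. CCK-8 incubation was 3 h at 37 °C, with A450 read and viability expressed versus untreated control. Three independent experiments, mean ± SEM.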

[5] = Induction in caspase-mediated apoptosis in human NB-4 cells assessed as late apoptotic cells at 12.5 uM incubated for 24 hrs by Annexin V-FITC/propidium iodide staining based flow cytometry analysis (reference value: 1.06%); assay type: functional
[6] = Induction in caspase-mediated apoptosis in human NB-4 cells assessed as necrotic cells at 12.5 uM incubated for 24 hrs in presence of Z-VAD-FMK by Annexin V-FITC/propidium iodide staining based flow cytometry analysis (reference value: 0.167%); assay type: functional
[7] = Induction in caspase-mediated apoptosis in human NB4-DR1 cells assessed as viable cells at 50 uM incubated for 24 hrs in presence of Z-VAD-FMK by Annexin V-FITC/propidium iodide staining based flow cytometry analysis (reference value: 96.4%); assay type: functional; settings: read-out: Activity
[8] = Tmax in ICR mouse at 15 mg/kg, ip administered as single dose measured upto 8 hrs by LC-MS/MS analysis; assay type: ADME, organism-based; settings: in vivo
In short: (§1)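 Male ICR mice (30 g) received a single 15 mg/kg i.p. bolus in corn oil. Orbital blood went into K3EDTA tubes at 0.08–8 h, three animals per time point (composite profile). Plasma was protein-precipitated with acetonitrile and analysed by LC–MS/MS; non-compartmental analysis.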

[9] = AUCinfinity in ICR mouse at 15 mg/kg, ip administered as single dose measured upto 8 hrs by LC-MS/MS analysis; assay type: ADME, organism-based; parameters: route intraperitoneal, dose 15 mg/kg, time <=8; settings: in vivo
In short: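 Male ICR mice (30 g) given a single i.p. bolus of 15 mg/kg in corn oil. Blood taken by orbital collection into K3EDTA tubes at 0.08, 0.17, 0.5, 1, 2, 4 and 8 h, three animals per time point, giving a composite profile. Plasma proteins were precipitated with acetonitrile and analysed by LC-MS/MS. Parameters were derived by non-compartmental analysis.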

[10] = test system: NB-4; assay: Effect on glycogen synthase phosphorylation in human NB-4 cells assessed as reduction in ratio of p-GS to GS measured after 24 hrs by Western blot analysis; assay type: functional, cell-based
In short: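 NB4 and NB4-R1 cells were treated 24 h at several concentrations and lysed in RIPA. Equal protein was immunoblotted for phospho-glycogen synthase (Ser641), total GS and β-actin, with ECL detection. Band densities were quantified as the p-GS/GS ratio. n = 3, mean ± SEM.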

[11] = Induction in caspase-mediated apoptosis in human NB4-DR1 cells assessed as viable cells at 100 uM incubated for 24 hrs by Annexin V-FITC/propidium iodide staining based flow cytometry analysis (reference value: 96.9%); assay type: functional; settings: read-out: Activity
[12] = Induction in caspase-mediated apoptosis in human NB4-DR1 cells assessed as early apoptotic cells at 25 uM incubated for 24 hrs by Annexin V-FITC/propidium iodide staining based flow cytometry analysis (reference value: 1.43%); assay type: functional
[13] = test system: MOLT-4; assay: Cytotoxicity against human MOLT-4 cells assessed as reduction in cell viability measured after 24 hrs by CCK-8 assay; assay type: functional, cell-based; settings: MOLT-4, 24 h
In short: (§2)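 Cells were grown in RPMI-1640 or high-glucose DMEM with 10% FBS at 37 °C, 5% CO2, and seeded at 3 × 10^4 cells/well. Exposure was 24 h across serial concentrations (0−1000 μM in the screen). […] Three independent experiments, mean ± SEM.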

[14] = Induction in caspase-mediated apoptosis in human NB-4 cells assessed as late apoptotic cells at 25 uM incubated for 24 hrs in presence of Z-VAD-FMK by Annexin V-FITC/propidium iodide staining based flow cytometry analysis (reference value: 1.15%); assay type: functional
[15] = Induction in caspase-mediated apoptosis in human NB4-DR1 cells assessed as viable cells at 100 uM incubated for 24 hrs in presence of Z-VAD-FMK by Annexin V-FITC/propidium iodide staining based flow cytometry analysis (reference value: 96.4%); assay type: functional; settings: read-out: Activity
[16] = Induction in caspase-mediated apoptosis in human NB-4 cells assessed as viable cells at 25 uM incubated for 24 hrs in presence of Z-VAD-FMK by Annexin V-FITC/propidium iodide staining based flow cytometry analysis (reference value: 96.8%); assay type: functional; settings: read-out: Activity
[17] = test system: NB4-DR1; assay: Antiproliferative activity against human NB4-DR1 cells assessed as reduction in cell viability incubated for 24 hrs by CCK-8 assay; assay type: functional, cell-based; settings: NB4-DR1, 24 h; in short: as §2
[18] = Induction in caspase-mediated apoptosis in human NB4-DR1 cells assessed as necrotic cells at 100 uM incubated for 24 hrs by Annexin V-FITC/propidium iodide staining based flow cytometry analysis (reference value: 0.19%); assay type: functional
[19] = test system: NB-4; assay: Cytotoxicity against human NB-4 cells assessed as reduction in cell viability measured after 24 hrs by CCK-8 assay; assay type: functional, cell-based; settings: NB-4, 24 h; in short: as §2
[20] = Induction in caspase-mediated apoptosis in human NB4-DR1 cells assessed as early apoptosis cells at 100 uM incubated for 24 hrs in presence of Z-VAD-FMK by Annexin V-FITC/propidium iodide staining based flow cytometry analysis (reference value: 0.875%); assay type: functional
[21] = Induction in caspase-mediated apoptosis in human NB-4 cells assessed as necrotic cells at 100 uM incubated for 24 hrs by Annexin V-FITC/Propidium iodide staining based flow cytometry analysis (reference value: 0.352%); assay type: functional
[22] = Induction in caspase-mediated apoptosis in human NB-4 cells assessed as necrotic cells at 12.5 uM incubated for 24 hrs by Annexin V-FITC/Propidium iodide staining based flow cytometry analysis (reference value: 0.352%); assay type: functional
[23] = Terminal half life in ICR mouse at 15 mg/kg, ip administered as single dose measured upto 8 hrs by LC-MS/MS analysis; assay type: ADME, organism-based; settings: in vivo; in short: as §1
[24] = Induction in caspase-mediated apoptosis in human NB-4 cells assessed as viable cells at 50 uM incubated for 24 hrs by Annexin V-FITC/propidium iodide staining based flow cytometry analysis (reference value: 96.6%); assay type: functional; settings: read-out: Activity
[25] = Induction in caspase-mediated apoptosis in human NB4-DR1 cells assessed as late apoptotic cells at 12.5 uM incubated for 24 hrs by Annexin V-FITC/propidium iodide staining based flow cytometry analysis (reference value: 1.47%); assay type: functional

## C=CC(=O)N1C(=O)CC(c2ccc(F)cc2)Sc2ccccc21 (stereo not given)
[1]
  viability at 12.5 µM: 86.4%
[2]
  Activity: 11.6%
[3]
  Activity: 6.44%
[4]
  viability at 24 h, up to 50 µM: > 80%
[5]
  Activity: 8.04%
[6]
  Activity: 1.59%
[7]
  viability at 50 µM: 91.3%
[8]
  Tmax: 1 h
[9]
  AUC: 10838.33 ng·h/mL
[10]
  Activity: Active
[11]
  viability at 100 µM: 42.7%
[12]
  Activity: 2.07%
[13]
  IC50: 75.6 µM
[14]
  Activity: 11.2%
[15]
  viability at 100 µM: 82.2%
[16]
  viability at 25 µM: 80%
[17]
  IC50: 26.4 µM
[18]
  Activity: 6.32%
[19]
  IC50: 19.6 µM
[20]
  Activity: 2.19%
[21]
  Activity: 4.39%
[22]
  Activity: 6.13%
[23]
  beta t1/2: 14.2 h
[24]
  viability at 50 µM: 14.2%
[25]
  Activity: 5.54%
